Sampled rows, rich in hits. Any-hit rate of the full collection: about 2.3%.
PAX8 inh HTS: inhibitors of PAX8-driven TPO luciferase reporter, primary screen, RMG-I cells, single concentration. SteadyGlo, 24 h. inhibition, % at 12.6 µM. 360,000 compounds, 1.2% hits;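 active means mean replicate inhibition at least 60% with every replicate also reaching 60%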;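 further: luciferase light reporting Pax8 driven TPO promoter activity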
FN deposition inh: inhibitors of fibronectin matrix deposition, primary screen, AH1F cells, Alexa488-fibronectin fluorescence, plate reader; AH1F fibroblasts, overnight; inhibition, % at 12.6 µM; 350,000 compounds, 0.086% hits;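 active means mean inhibition across replicates of 30% or more, regardless of how many single replicates reach that level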
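Assay system: AH1F fibroblast monolayer, labelled fibronectin deposition. Amount: 10000 cells per well. Also added: labelled fibronectin 24 nM. Compound: single-point pinned compound. Incubation: cell attachment 1 h, compound and FN exposure overnight. Detection: fluorescence after three HBSS washes, excitation 485 nm, emission 525 nm. Read-out: inhibition of fibronectin deposition signal.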
HIV Env fusion: inhibitors of HIV-1 Env-driven cell-cell fusion, primary screen, HeLa-JRFL effector, CEM21 target cells, luciferase; inhibition, % at 12.3 µM; 360,000 compounds, 1.1% hits;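 active means mean replicate inhibition score of at least 50 and every replicate individually at or above 50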
F508del corr: F508del CFTR correction, initial screen, CFBE line, single point; CFBE cells, YFP halide quenching; stimulated with forskolin plus potentiator P3; % fluorescence drop versus neutral controls; activity (quench increase), % at 7.58 µM; 350,000 compounds, 0.36% hits; AID 720511, 2013;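 active means mean added fluorescence quench of at least 8% versus neutral control, with both replicates also reaching 8%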;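 further: cells transiently co-express mutant CFTR-F508del with the halide-sensitive YFP; corrector assay measuring rescue of mutant channel to the surface after 24 h compound exposure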
EWS-Fli block: EWS/Fli-driven NR0B1 reporter inhibitors, primary screen, A673 cells, NR0B1 luciferase, luminescence, MLPCN library; 350,000 compounds, 0.67% hits; viability-normalised; inhibition, % at 12.6 µM;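 active means mean inhibition of at least 50% after viability correction, with every replicate also passing that limit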;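 further: firefly luciferase signal divided by Alamar Blue viability fluorescence both relative to DMSO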
PGC1a acetyl inh: inhibitors of PGC1a acetylation signal, primary screen, cell-based, U2OS, AlphaScreen, inhibitor mode; AlphaScreen anti-acetyl-lysine; with virally co-expressed GCN5 acetyltransferase; inhibition, % at 15.6 µM; 350,000 compounds, 0.17% hits;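 active means every replicate shows inhibition of at least 40%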
DNA binding: DNA binders by acridine orange displacement, dose response, counter-screen for EWS/Fli inhibitor project, biochemical, fluorescence polarization, cherry-pick; shares compounds with EWS-Fli block; 640 compounds, 2% hits; AC35, µM (series often up to 68 µM); salmon sperm DNA acridine orange fluorescence polarization;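 active means fitted curve reaches a 35% signal fall AC35 below twice the sample's top valid tested dose, actives reach about 48 µM in these data; inactive means the rest, including activity in the rising direction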;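 further: lower polarization ratio signals compound binding to DNA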
Each line names hits and unclear results; the compound was inactive in the other large screens (follow-up assays come after a bar, where shown); ! = repeats disagree.

CC(C)=CCC/C(C)=C/CN1C(=O)N(c2ccc(F)cc2)[C@H]2C[C@@H](c3ccccc3)[C@@H](C)[C@@H](C(=O)N3CCOCC3)C[C@H]21	PAX8 inh HTS 100.9, HIV Env fusion 75.7, EWS-Fli block 51.5 (no result: PGC1a acetyl inh) | DNA binding inactive
O=C(O)c1cccc(N/N=C/c2cccs2)c1	PAX8 inh HTS 99.6, EWS-Fli block 85.0 (no result: F508del corr, PGC1a acetyl inh) | DNA binding inactive
O=C(O)c1cccc(N/N=C/c2ccc(OC(F)(F)F)cc2)c1	EWS-Fli block 73.7 | DNA binding inactive
O=C(CS(=O)c1ccc(C(F)(F)F)cc1[N+](=O)[O-])Oc1ccccc1 (stereo not drawn)	none (no result: F508del corr, EWS-Fli block)
COc1ccc(-c2sc3ccccc3c2-c2ccc(OCCN3CCCCC3)cc2)cc1	EWS-Fli block 59.0 | DNA binding inactive
CN(CC1CCCO1)S(=O)(=O)c1ccc(C(=O)Nc2ccc3c(c2)OCO3)cc1 (stereo not drawn)	none (no result: FN deposition inh, F508del corr, PGC1a acetyl inh)
CC(=O)N(C)C[C@H]1Oc2c(N)cccc2C(=O)N(C)C[C@@H]1C	none (no result: PAX8 inh HTS, HIV Env fusion, F508del corr, EWS-Fli block, PGC1a acetyl inh)
CCc1ccccc1Nc1nc(N)nc(COC(=O)c2cccn2C)n1	none (no result: PAX8 inh HTS, F508del corr, EWS-Fli block)
COc1ccc(-c2cc(=O)c3ccccc3[nH]2)cc1	none
O=C(c1cccs1)N1CCN(c2nc3ccccc3s2)CC1	none (no result: PGC1a acetyl inh)
O=c1c2ccccc2oc2ccc(C#CC3(O)CCCCC3)cc12	EWS-Fli block 60.7 | DNA binding inactive
CC(C)CC#Cc1cnc2c(c1)C(=O)N([C@H](C)CO)C[C@H](C)[C@H](CN(C)C(=O)c1cccnc1)O2	none (no result: PAX8 inh HTS, FN deposition inh)
COc1ccc2c3c([nH]c2c1)[C@@H](CO)N(Cc1nccs1)CC31CN(C(=O)C2CCOCC2)C1	none (no result: PAX8 inh HTS, FN deposition inh, HIV Env fusion)
COc1ccc([Si](C)(C)[C@H]2[C@H](CCO)O[C@@]3(C(=O)N(c4ccccc4)c4ccccc43)[C@@H]2C)cc1	PAX8 inh HTS 102.7, EWS-Fli block 57.9 (no result: FN deposition inh) | DNA binding inactive
CCc1ccc2oc(C(=O)N3CCN(c4ccccc4OC)CC3)cc(=O)c2c1	EWS-Fli block 55.6 (no result: PGC1a acetyl inh) | DNA binding inactive
CO[C@@H]1CN(C)C(=O)c2ccc(NC(=O)C3CCC3)cc2OC[C@H](C)N(CC2CCCCC2)C[C@H]1C	none
O=C(O)c1ccc(N/N=C/c2ccc(OC(=O)c3cccc(Cl)c3)cc2)cc1	PAX8 inh HTS 86.1, EWS-Fli block 64.1 | DNA binding inactive
CCN(CCc1ccccc1)c1ccc2c(c1)C1CC2CCN1C(=O)OCc1ccccc1 (stereo not drawn)	none
CC(=O)c1ccc(N=C2C(=O)Nc3ccccc32)cc1	EWS-Fli block 54.3 | DNA binding inactive
CCOc1ccc2[nH]c(C(=O)N/N=C/c3ccccc3OC)cc2c1	none
COC(=O)C[C@H]1CC[C@@H](NC(=O)Nc2ccc(C(F)(F)F)cc2)[C@H](CO)O1	EWS-Fli block 69.1 | DNA binding inactive
CCOC(=O)[C@H](Cc1c[nH]c2ccccc12)NC(=O)CN=[N+]=[N-]	none (no result: FN deposition inh)
Cc1cc2sc3ccc(C#CC4(O)CCCCC4)cc3c(=O)c2cc1C	HIV Env fusion 65.3, EWS-Fli block 90.8 | DNA binding inactive
COc1ccc2c3c([nH]c2c1)[C@@H](CO)N(Cc1cccnc1)CC31CN(C(=O)CN(C)C)C1	none (no result: PAX8 inh HTS, FN deposition inh, HIV Env fusion)
N#Cc1cccc(-c2ccc(C3[C@@H]4CN(C(=O)Cc5ccncc5)C[C@H]3N4)cc2)c1 (stereo partly drawn)	EWS-Fli block 78.0! (no result: HIV Env fusion) | DNA binding inactive
O=C(O)c1ccc(N/N=C/c2ccc3nccnc3c2)cc1	PAX8 inh HTS 119.5, HIV Env fusion 74.9, EWS-Fli block 84.4 | DNA binding inactive
CCCCCCCCNC(C)C(O)c1ccc(SC(C)C)cc1 (stereo not drawn)	EWS-Fli block 58.8 (no result: PGC1a acetyl inh) | DNA binding inactive
COc1ccc(NC(=O)N(C)C[C@@H]2OCCCC[C@@H](C)Oc3ccc(NC(=O)Nc4c(C)noc4C)cc3C(=O)N([C@@H](C)CO)C[C@H]2C)cc1	none (no result: FN deposition inh)

From PubChem
